# In ChEMBL document CHEMBL1151265, “Steroidal saponins from Smilax medica and their antifungal activity” (2005):
# Columns and labels:
# Format in all cases: functional
# [1] = system: Nakaseomyces glabratus; experiment: Antifungal activity against Candida glabrata after 48 hrs by spectrophotometry; details: for MIC: Nakaseomyces glabratus, 48 h
# Procedure, shortened: (§1)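 Broth microdilution MIC against pathogenic human yeast strains. Saponin in malt extract broth (malt extract 15 g, peptone 5 g per L), final 3.12-200 µg/mL, serial dilution, triplicate wells. Each well inoculated with 10 µL of 10^4 CFU/mL suspension, incubated 30 °C for 48 h, growth read at 630 nm. MIC is the lowest concentration with no visible growth.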
# [2] = system: Candida albicans; experiment: Antifungal activity against Candida albicans after 48 hrs by spectrophotometry; details: for MIC: Candida albicans, 48 h; procedure, shortened: as §1
# [3] = system: Candida tropicalis; experiment: Antifungal activity against Candida tropicalis after 48 hrs by spectrophotometry; details: for MIC: Candida tropicalis, 48 h; procedure, shortened: as §1
Compound,MIC [1] [µg/mL],MIC [2] [µg/mL],MIC [3] [µg/mL],Activity [1] [µg/mL],Activity [2] [µg/mL],Activity [3] [µg/mL]
CO[C@]1(CC[C@@H](C)CO[C@@H]2O[C@H](CO)[C@@H](O)[C@H](O)[C@H]2O)O[C@H]2C[C@H]3[C@@H]4CC[C@@H]5C[C@@H](O[C@@H]6O[C@H](CO[C@@H]7O[C@H](CO)[C@@H](O)[C@H](O)[C@H]7O)[C@@H](O[C@@H]7O[C@H](CO)[C@@H](O)[C@H](O)[C@H]7O)[C@H](O)[C@H]6O[C@@H]6O[C@H](CO)[C@@H](O)[C@H](O)[C@H]6O)CC[C@]5(C)[C@H]4CC[C@]3(C)[C@H]2[C@@H]1C,,,,>200,>200,>200
CC(=O)N1CCN(c2ccc(OCC3COC(Cn4ccnc4)(c4ccc(Cl)cc4Cl)O3)cc2)CC1 (stereo not given) [KETOCONAZOLE],0.78,0.78,1.56,,,

# Continued, in another order:
MIC [1] [µg/mL],MIC [2] [µg/mL],MIC [3] [µg/mL],Compound,Activity [1] [µg/mL],Activity [2] [µg/mL],Activity [3] [µg/mL]
12.5,25,50,C[C@@H]1CC[C@@]2(OC1)O[C@H]1C[C@H]3[C@@H]4CC[C@@H]5C[C@@H](O[C@@H]6O[C@H](CO[C@@H]7O[C@H](CO)[C@@H](O)[C@H](O)[C@H]7O)[C@@H](O[C@@H]7O[C@H](CO)[C@@H](O)[C@H](O)[C@H]7O)[C@H](O)[C@H]6O[C@@H]6O[C@H](CO)[C@@H](O)[C@H](O)[C@H]6O)CC[C@]5(C)[C@H]4CC[C@]3(C)[C@H]1[C@@H]2C,,,
12.5,25,50,C[C@@H]1CC[C@@]2(OC1)O[C@H]1C[C@H]3[C@@H]4CC[C@@H]5C[C@@H](O[C@@H]6O[C@H](CO[C@@H]7O[C@H](CO)[C@@H](O)[C@H](O)[C@H]7O)[C@@H](O[C@@H]7O[C@H](CO)[C@@H](O)[C@H](O)[C@H]7O)[C@H](O)[C@H]6O)CC[C@]5(C)[C@H]4CC[C@]3(C)[C@H]1[C@@H]2C,,,
25,25,50,C[C@@H]1CC[C@@]2(OC1)O[C@H]1C[C@H]3[C@@H]4CC[C@@H]5C[C@@H](O[C@@H]6O[C@H](CO[C@@H]7O[C@H](CO)[C@@H](O)[C@H](O)[C@H]7O)[C@@H](O)[C@H](O)[C@H]6O[C@@H]6O[C@H](CO)[C@@H](O)[C@H](O)[C@H]6O)CC[C@]5(C)[C@H]4CC[C@]3(C)[C@H]1[C@@H]2C [DISPOROSIDE A],,,
